We go through 9 compounds from ChEMBL document CHEMBL3272147, “Nonapeptide ethylamide inhibitors of the luteinizing hormone-releasing hormone (LH-RH) having a D-alanyl residue in position 6 and variations at positions 2 and 3” (1977).

Experiment [1] concerns the target T1, Gonadotropin-releasing hormone receptor (Rattus norvegicus) (UniProt P30969).
T1 sequence (whole entry): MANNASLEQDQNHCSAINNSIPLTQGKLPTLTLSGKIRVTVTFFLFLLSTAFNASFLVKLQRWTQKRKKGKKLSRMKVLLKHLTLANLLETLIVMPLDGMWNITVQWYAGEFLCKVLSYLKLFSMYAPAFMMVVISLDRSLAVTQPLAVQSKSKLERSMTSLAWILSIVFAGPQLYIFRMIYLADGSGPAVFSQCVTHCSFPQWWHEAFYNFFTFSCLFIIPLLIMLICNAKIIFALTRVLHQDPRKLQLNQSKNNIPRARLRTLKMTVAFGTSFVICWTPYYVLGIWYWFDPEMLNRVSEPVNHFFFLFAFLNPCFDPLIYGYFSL
Briefly: Antagonist activity at LH-RH receptor in Sprague-Dawley rat pituitary gland assessed as change in 0.3 ng/mL LH-RH-induced follicle-stimulating hormone release in medium at 1 ug/ml preincubated for 2 hrs followed by LH-RH addition at 5th and 6th hr 5 mins post drug addition and measured every hour for 4 hrs by RIA relative to vehicle-treated control. An outline of the steps:
(§1)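 Two pituitaries from 20-day-old female Sprague-Dawley rats per 1 mL lactated Ringer's, incubated 6 h at 37 °C with shaking, medium collected and replaced hourly for LH/FSH RIA. Analogue added at I3, I4, I5 and I6; LH-RH added 5 min after the peptide at I5 and I6. Results given as Δ ng/mL against LH-LER-1240-2 and NIH-FSH-S1-based standards, with SEM and p.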

Experiment [2] has as its target T1, Gonadotropin-releasing hormone receptor (Rattus norvegicus). The experiment in a line: Antagonist activity at LH-RH receptor in Sprague-Dawley rat pituitary gland assessed as change in 0.3 ng/mL LH-RH-induced follicle-stimulating hormone release in medium at 10 ug/ml preincubated for 2 hrs followed by LH-RH addition at 5th and 6th hr 5 mins post drug addition and measured every hour for 4 hrs by RIA relative to vehicle-treated control. In short, it runs like this:
as §1

Experiment [3] shares this target. The experiment in a line: Agonist activity at LH-RH receptor in Sprague-Dawley rat pituitary gland assessed as change in follicle-stimulating hormone release in medium at 10 ug/ml incubated for 4 hrs measured every hour for 4 hrs by RIA relative to vehicle-treated control. In short, it runs like this: (§2)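 Pituitaries from 20-day-old female Sprague-Dawley rats, two per 1 mL lactated Ringer's, incubated 6 h total at 37 °C with shaking. Medium removed hourly for LH and FSH RIA and replaced with fresh medium. Analogue alone added at I3–I6. Values expressed as ng of standards LH-LER-1240-2 (0.60 NIH-LH-S1 unit/mg) and FSH 2.1 × NIH-FSH-S1 units/mg; change versus control with SEM and p.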

Experiment [4] shares this target. Briefly: Antagonist activity at LH-RH receptor in Sprague-Dawley rat pituitary gland assessed as change in 0.3 ng/mL LH-RH-induced luteinizing hormone release in medium at 1 ug/ml preincubated for 2 hrs followed by LH-RH addition at 5th and 6th hr 5 mins post drug addition and measured every hour for 4 hrs by RIA relative to vehicle-treated control. In short, it runs like this: as §1

Experiment [5] has the same target. Briefly: Agonist activity at LH-RH receptor in Sprague-Dawley rat pituitary gland assessed as change in luteinizing hormone release in medium at 10 ug/ml incubated for 4 hrs measured every hour for 4 hrs by RIA relative to vehicle-treated control. In short, it runs like this: as §2
Experiment [6] shares this target. The experiment in a line: Antagonist activity at LH-RH receptor in Sprague-Dawley rat pituitary gland assessed as change in 0.3 ng/mL LH-RH-induced luteinizing hormone release in medium at 10 ug/ml preincubated for 2 hrs followed by LH-RH addition at 5th and 6th hr 5 mins post drug addition and measured every hour for 4 hrs by RIA relative to vehicle-treated control. In short, it runs like this: as §1

For experiment [7] the target is unchanged. Briefly: Antagonist activity at LH-RH receptor in Sprague-Dawley rat pituitary gland assessed as change in 0.3 ng/mL LH-RH-induced luteinizing hormone release in medium at 100 ug/ml preincubated for 2 hrs followed by LH-RH addition at 5th and 6th hr 5 mins post drug addition and measured every hour for 4 hrs by RIA relative to vehicle-treated control. An outline of the steps:
as §1

Experiment [8] has the same target. The experiment in a line: Agonist activity at LH-RH receptor in Sprague-Dawley rat pituitary gland assessed as change in luteinizing hormone release in medium at 100 ug/ml incubated for 4 hrs measured every hour for 4 hrs by RIA relative to vehicle-treated control. In short, it runs like this:
as §2

For experiment [9] the target is unchanged. Briefly: Agonist activity at LH-RH receptor in Sprague-Dawley rat pituitary gland assessed as change in follicle-stimulating hormone release in medium at 100 ug/ml incubated for 4 hrs measured every hour for 4 hrs by RIA relative to vehicle-treated control. An outline of the steps: as §2
Experiment [10] shares this target. The experiment in a line: Antagonist activity at LH-RH receptor in Sprague-Dawley rat pituitary gland assessed as change in 0.3 ng/mL LH-RH-induced follicle-stimulating hormone release in medium at 100 ug/ml preincubated for 2 hrs followed by LH-RH addition at 5th and 6th hr 5 mins post drug addition and measured every hour for 4 hrs by RIA relative to vehicle-treated control. In short, it runs like this: as §1

For experiment [11] the target is unchanged. The experiment in a line: Antagonist activity at LH-RH receptor in Sprague-Dawley rat pituitary gland assessed as change in 0.3 ng/mL LH-RH-induced follicle-stimulating hormone release in medium at 0.1 ug/ml preincubated for 2 hrs followed by LH-RH addition at 5th and 6th hr 5 mins post drug addition and measured every hour for 4 hrs by RIA relative to vehicle-treated control. In short, it runs like this:
as §1

Experiment [12] has the same target. The experiment in a line: Antagonist activity at LH-RH receptor in Sprague-Dawley rat pituitary gland assessed as change in 0.3 ng/mL LH-RH-induced luteinizing hormone release in medium at 0.1 ug/ml preincubated for 2 hrs followed by LH-RH addition at 5th and 6th hr 5 mins post drug addition and measured every hour for 4 hrs by RIA relative to vehicle-treated control. In short, it runs like this: as §1

Experiment [13] has the same target. The experiment in a line: Antagonist activity at LH-RH receptor in Sprague-Dawley rat pituitary gland assessed as change in 0.6 ng/mL LH-RH-induced follicle-stimulating hormone release in medium at 10 ug/ml preincubated for 2 hrs followed by LH-RH addition at 5th and 6th hr 5 mins post drug addition and measured every hour for 4 hrs by RIA relative to vehicle-treated control. An outline of the steps:
as §1

Experiment [14] shares this target. The experiment in a line: Antagonist activity at LH-RH receptor in Sprague-Dawley rat pituitary gland assessed as change in 0.6 ng/mL LH-RH-induced luteinizing hormone release in medium at 10 ug/ml preincubated for 2 hrs followed by LH-RH addition at 5th and 6th hr 5 mins post drug addition and measured every hour for 4 hrs by RIA relative to vehicle-treated control. In short, it runs like this: as §1

Experiment [15] has the same target. Briefly: Antagonist activity at LH-RH receptor in Sprague-Dawley rat pituitary gland assessed as change in 0.6 ng/mL LH-RH-induced luteinizing hormone release in medium at 0.1 ug/ml preincubated for 2 hrs followed by LH-RH addition at 5th and 6th hr 5 mins post drug addition and measured every hour for 4 hrs by RIA relative to vehicle-treated control. In short, it runs like this: as §1

Experiment [16] has the same target. The experiment in a line: Antagonist activity at LH-RH receptor in Sprague-Dawley rat pituitary gland assessed as change in 0.6 ng/mL LH-RH-induced luteinizing hormone release in medium at 1 ug/ml preincubated for 2 hrs followed by LH-RH addition at 5th and 6th hr 5 mins post drug addition and measured every hour for 4 hrs by RIA relative to vehicle-treated control. An outline of the steps: as §1

For experiment [17] the target is unchanged. The experiment in a line: Antagonist activity at LH-RH receptor in Sprague-Dawley rat pituitary gland assessed as change in 0.6 ng/mL LH-RH-induced follicle-stimulating hormone release in medium at 0.1 ug/ml preincubated for 2 hrs followed by LH-RH addition at 5th and 6th hr 5 mins post drug addition and measured every hour for 4 hrs by RIA relative to vehicle-treated control. In short, it runs like this: as §1

The target is the same in experiment [18]. The experiment in a line: Antagonist activity at LH-RH receptor in Sprague-Dawley rat pituitary gland assessed as change in 0.6 ng/mL LH-RH-induced follicle-stimulating hormone release in medium at 1 ug/ml preincubated for 2 hrs followed by LH-RH addition at 5th and 6th hr 5 mins post drug addition and measured every hour for 4 hrs by RIA relative to vehicle-treated control. An outline of the steps: as §1

As for `CCNC(=O)[C@@H]1CCCN1C(=O)[C@H](CCCNC(=N)N)NC(=O)[C@H](CC(C)C)NC(=O)[C@@H](C)NC(=O)[C@H](Cc1ccc(O)cc1)NC(=O)[C@H](CO)NC(=O)[C@H](CC(C)C)NC(=O)[C@@H](NC(=O)[C@@H]1CCC(=O)N1)C(C)C`, the Activity in [1] was determined as 4320 ng/mL; in experiment [2], 1640 ng/mL; in experiment [3], 490 ng/mL; in [4], 272 ng/mL; in [5] it was 8 ng/mL; in experiment [6] it was 63 ng/mL.
Regarding `CCNC(=O)[C@@H]1CCCN1C(=O)[C@H](CCCNC(=N)N)NC(=O)[C@H](CC(C)C)NC(=O)[C@@H](C)NC(=O)[C@H](Cc1ccc(O)cc1)NC(=O)[C@H](CO)NC(=O)[C@H](CC)NC(=O)[C@H](CC(C)C)NC(=O)[C@@H]1CCC(=O)N1`, the Activity in [2] turned out to be 3480 ng/mL; in experiment [7], 45 ng/mL; in experiment [8] it was 1 ng/mL; in experiment [9] it was 866 ng/mL; in experiment [6], 150 ng/mL; in experiment [10], 1780 ng/mL.
`CCNC(=O)[C@@H]1CCCN1C(=O)[C@H](CCCNC(=N)N)NC(=O)[C@H](CC(C)C)NC(=O)[C@@H](C)NC(=O)[C@H](Cc1ccc(O)cc1)NC(=O)[C@H](CO)NC(=O)[C@H](CC(C)C)NC(=O)[C@@H](NC(=O)[C@@H]1CCC(=O)N1)[C@@H](C)CC`: the Activity in experiment [1] is 3330 ng/mL; in experiment [2], 1760 ng/mL; in [8], 61 ng/mL; in experiment [4], 186 ng/mL; in [9], -227 ng/mL; in experiment [6] it was -53 ng/mL.
As to `CCNC(=O)[C@@H]1CCCN1C(=O)[C@H](CCCNC(=N)N)NC(=O)[C@H](CC(C)C)NC(=O)[C@@H](C)NC(=O)[C@H](Cc1ccc(O)cc1)NC(=O)[C@H](CO)NC(=O)[C@H](CC(C)C)NC(=O)[C@H](CC(C)C)NC(=O)[C@@H]1CCC(=O)N1`, the Activity in experiment [1] was 3980 ng/mL; in experiment [2], 1460 ng/mL; in experiment [11], 5110 ng/mL; in experiment [12], 166 ng/mL; in experiment [8], 73 ng/mL; in experiment [4], 60 ng/mL. Besides, the results for the Activity in experiment [9] and in experiment [6] were 712 ng/mL and 45 ng/mL, respectively.
In the case of `CCNC(=O)[C@@H]1CCCN1C(=O)[C@H](CCCNC(=N)N)NC(=O)[C@H](CC(C)C)NC(=O)[C@@H](C)NC(=O)[C@H](Cc1ccc(O)cc1)NC(=O)[C@H](CO)NC(=O)CNC(=O)[C@H](CC(C)C)NC(=O)[C@@H]1CCC(=O)N1`, the Activity in [7] is 169 ng/mL; in experiment [8], -6 ng/mL; in experiment [9], -782 ng/mL; in [10] it was 3310 ng/mL.
On to `CCNC(=O)[C@@H]1CCCN1C(=O)[C@H](CCCNC(=N)N)NC(=O)[C@H](CC(C)C)NC(=O)[C@@H](C)NC(=O)[C@H](Cc1ccc(O)cc1)NC(=O)[C@H](CO)NC(=O)[C@H](CC(C)C)NC(=O)[C@H](Cc1ccccc1)NC(=O)[C@@H]1CCC(=O)N1`, for which the Activity in experiment [1] stood at 1560 ng/mL; in [2] it was 549 ng/mL; in [11], 3120 ng/mL; in experiment [12], 130 ng/mL; in experiment [8] it was 59 ng/mL; in experiment [4], 77 ng/mL. Moreover, the figures for the Activity in experiment [9] and in [6] were 1380 ng/mL and 47 ng/mL, respectively.
As to `CCC[C@H](NC(=O)[C@H](CC(C)C)NC(=O)[C@@H]1CCC(=O)N1)C(=O)N[C@@H](CO)C(=O)N[C@@H](Cc1ccc(O)cc1)C(=O)N[C@H](C)C(=O)N[C@@H](CC(C)C)C(=O)N[C@@H](CCCNC(=N)N)C(=O)N1CCC[C@H]1C(=O)NCC`, the Activity in [1] amounted to 3900 ng/mL; in experiment [2] it was 2000 ng/mL; in experiment [11] it was 5120 ng/mL; in [12] it was 213 ng/mL; in experiment [4], 93 ng/mL; in experiment [6], 45 ng/mL.
Consider `CCC[C@H](NC(=O)[C@H](Cc1ccccc1)NC(=O)[C@@H]1CCC(=O)N1)C(=O)N[C@@H](CO)C(=O)N[C@@H](Cc1ccc(O)cc1)C(=O)N[C@H](C)C(=O)N[C@@H](CC(C)C)C(=O)N[C@@H](CCCNC(=N)N)C(=O)N1CCC[C@H]1C(=O)NCC`, for which the Activity in experiment [13] was -883 ng/mL; in [14], -7 ng/mL; in experiment [15], 221 ng/mL; in experiment [16] it was 32 ng/mL; in [17] it was 3980 ng/mL; in [8], -66 ng/mL. In addition, the results for the Activity in experiment [9] and in experiment [18] were -204 ng/mL and 2700 ng/mL, respectively.
Consider `CCCC[C@H](NC(=O)[C@H](CC(C)C)NC(=O)[C@@H]1CCC(=O)N1)C(=O)N[C@@H](CO)C(=O)N[C@@H](Cc1ccc(O)cc1)C(=O)N[C@H](C)C(=O)N[C@@H](CC(C)C)C(=O)N[C@@H](CCCNC(=N)N)C(=O)N1CCC[C@H]1C(=O)NCC`, for which the Activity was 2240 ng/mL in experiment [1]; 1630 ng/mL in experiment [2]; 12 ng/mL in experiment [7]; 13 ng/mL in experiment [8]; 70 ng/mL in [4]; -282 ng/mL in experiment [9]. Besides, the figures for the Activity in experiment [6] and in [10] were 28 ng/mL and -516 ng/mL, respectively.
